From PubChem BioAssay
Sampled rows, rich in hits. Any-hit rate of the full collection: about 4.7%.
GRIN3A LBD mod = modulators (binders) of human NR3A ligand-binding domain. NR3A LBD differential scanning fluorimetry, Tm shift; 0% = protein alone, 100% = glycine-bound protein. 340,000 compounds, 2.5% hits. Tm shift relative to glycine control, % at 25 µM. AID 1259313;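 active = melting temperature shift of at least 10% of the positive control shift, at one fixed dose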
MPTP block = blocks calcium-induced mitochondrial swelling; isolated mouse mitochondria, Ca2+ swelling absorbance, 30 min; inhibition, % at 10 µM; 360,000 compounds, 1.4% hits; AID 602449;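 active = inhibition of 50% or more, scaled per plate between neutral and stimulator controls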;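 also: 0% = DMSO wells given calcium and 100% = 1 mM EGTA wells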
ADAM17 inh = inhibitors of human ADAM17; inhibition, % at 6.95 µM; 370,000 compounds, 0.83% hits; AID 720648; recombinant ADAM17, EDANS/DABCYL FRET peptide cleavage;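 active = inhibition above the mean of compounds lying between control limits plus 3 SD, set per campaign, cut at about 8.5% in these data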;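 also: 0% = DMSO-only wells as the low control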
ADAM10 inh = inhibitors of human ADAM10; O14672; recombinant ADAM10, EDANS/DABCYL FRET peptide cleavage, 3 h; inhibition, % at 7 µM; 370,000 compounds, 0.62% hits; AID 720582;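 active = inhibition above a per-campaign cutoff equal to the mean of compounds falling between control-based bounds plus 3 SD, cut at about 20% in these data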;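 also: 0% = DMSO wells while the 100% control is not disclosed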
Target sequence (O14672 214-748 limits assumed): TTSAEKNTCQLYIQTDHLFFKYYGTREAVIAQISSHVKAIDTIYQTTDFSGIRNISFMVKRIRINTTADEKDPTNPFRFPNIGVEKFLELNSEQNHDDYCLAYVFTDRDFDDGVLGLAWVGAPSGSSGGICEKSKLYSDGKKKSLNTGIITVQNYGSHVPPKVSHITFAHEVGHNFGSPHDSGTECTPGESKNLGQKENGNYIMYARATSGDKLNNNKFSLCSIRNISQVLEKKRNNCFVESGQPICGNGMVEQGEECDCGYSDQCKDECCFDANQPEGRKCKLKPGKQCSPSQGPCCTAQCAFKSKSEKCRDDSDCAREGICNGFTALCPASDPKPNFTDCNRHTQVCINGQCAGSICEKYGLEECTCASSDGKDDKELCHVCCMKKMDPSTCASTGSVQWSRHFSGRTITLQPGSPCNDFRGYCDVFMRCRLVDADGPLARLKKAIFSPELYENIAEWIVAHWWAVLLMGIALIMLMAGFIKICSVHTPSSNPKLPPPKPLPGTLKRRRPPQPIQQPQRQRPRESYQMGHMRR
SKN-1 inh = inhibitors of C. elegans SKN-1; C. elegans VP596 Pgst-4::GFP/RFP ratio, acrylamide-induced, 24 h; inhibition, % at 21.8 µM; 360,000 compounds, 0.49% hits; AID 624304;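 active = interference check ratio from 0.5 to 1.5 plus GFP to RFP signal ratio inhibition reaching or exceeding a fixed threshold, cut at about 30% in these data, passing the limit was not always enough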
MT1-MMP act inh = blocks activation of human MT1-MMP. GFP/RFP ratio change, % at 20 µM. 360,000 compounds, 0.061% hits. P50281. HT1080 RFP-PRO-GFP cells, GFP/RFP ratio fluorescence, overnight; percent of plate control window, DMSO zero;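 active = GFP/RFP ratio change of at least 30% with cell ATP level not reduced by more than half and red fluorescence within 50% of control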
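Assay system: RFP-PRO-GFP reporter HT1080 cells; read-out basis: GFP/RFP fluorescence ratio; benchmarks: DMSO wells and RFP-L50D-GFP cells; doses: 20 µM single dose, 1% DMSO; schedule: overnight cell settling, then overnight compound exposure, 37 °C, 5% CO2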
ADAM10 counter = ADAM10 inhibition, counter-screen for ADAM17 exosite hits; recombinant ADAM10, EDANS/DABCYL FRET peptide cleavage, 3 h; inhibition, % at 6.95 µM; 2,900 compounds, 47% hits; shares compounds with ADAM17 inh;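 active = mean inhibition over the triplicate runs exceeds the activity threshold set in the earlier primary screen, cut at about 20% in these data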;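 also: 0% = DMSO wells and 100% = marimastat wells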
ADAM17 confirm = confirmation of inhibitors of human ADAM17 | AID 743257 | 2,900 compounds, 65% hits | shares compounds with ADAM17 inh | inhibition, % at 6.95 µM | recombinant ADAM17, EDANS/DABCYL QFRET peptide cleavage;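 active = mean inhibition across replicates above the hit cutoff set in the primary screen, cut at about 8.5% in these data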;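 also: 0% = DMSO wells and 100% = marimastat wells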
* = called active by the depositor; x = no result shown.

SMILES | GRIN3A LBD mod | MPTP block | ADAM17 inh | ADAM10 inh | SKN-1 inh | MT1-MMP act inh | ADAM10 counter | ADAM17 confirm
COc1cccc(C(=O)N/N=C/c2ccc(OC3CSC3)cc2)c1 | -6 | -7 | 9.2* | 12 | 1 | 6 | -3 | -1
O=C(/C=C/c1ccc(N2CCCCC2)c([N+](=O)[O-])c1)c1ccc(O)cc1 | 11* | 2 | 9.4* | 16 | 4 | -8 | 26* | 14*
CC1Sc2ccc(S(=O)(=O)CCC(=O)Nc3ccccc3Cl)cc2NC1=O (configuration not stated) | 2 | -2 | 9.3* | 7 | 10 | 1 | -10 | 1
Cc1nc(C(C)NC(=O)c2cc(COc3ccc(F)c(F)c3)on2)cs1 (configuration not stated) | 0 | 2 | -1 | 6 | 5 | -2 | x | x
CN1/C(=C/C(=O)C2CCC2)Sc2ccccc21 | 1 | -1 | 12* | 14 | 10 | 11 | 8 | 8
CCCc1cc(CCC)n2nc(N)nc2n1 | x | 0 | -8 | -28 | 2 | -8 | x | x
Nc1ncnc2c1ncn2[C@@H]1O[C@H](CNCc2ccc(-c3cc(C(F)(F)F)ccc3Cl)o2)[C@@H](O)[C@H]1O | -2 | -1 | 10* | 6 | 3 | 4 | -5 | 2
Cc1cc(/C=C(\C#N)c2nc3ccccc3[nH]2)c(C)n1C | -13 | 2 | -39 | -119 | 22 | 1 | x | x
S=C1NC2(CCCC2)Nc2ccccc21 | -2 | -1 | -86 | -303 | -5 | -5 | x | x
CC1(C)CC(=O)C2=C(C1)N(c1cccc(O)c1)C1=C(C2)C(=O)CC(C)(C)C1 | 5 | 0 | -67 | -213 | 16 | -4 | x | x
COc1cc(Cc2cc(N)nc(N)n2)cc(OC)c1OC | 2 | -1 | -4 | 1 | 10 | -1 | x | x
C#CCN(C[C@H]1[C@H](OC(=O)Nc2cccs2)[C@H](OC(=O)Nc2cccs2)CN(C(=O)OC(C)C)N1C(=O)OC(C)C)S(=O)(=O)c1ccc(C)cc1 | x | x | 12* | 10 | x | x | 33* | 19*
Cc1ccc(-n2cc(CNCCn3nc(C)cc3C)c(-c3ccc(F)cc3)n2)cc1 | -3 | 13 | 4 | 6 | 0 | -8 | x | x
CCCN(C(=O)c1cn(CCC)c2ccccc12)c1ccc(Oc2cccnc2)cc1 | x | x | 10* | 11 | x | x | 16 | 9.1*
CCC(C)Sc1ccc([C@@H]2[C@@H]3C(=O)N(CC)C(=O)[C@@H]3[C@]3(C(=O)OC)CCCCN23)cc1OC (some centres not stated) | 0 | -2 | 9.2* | 13 | 3 | -5 | -3 | 7
CN(C)c1ccc(N=Nc2ccccc2C(=O)OCC(=O)N2CCCCCC2)cc1 | -1 | 2 | 13* | 18 | 22 | 25 | 16 | 8.7*
O=C(Nc1ccccc1)c1cccc(NC(=O)c2ccco2)c1 | 6 | 1 | -5 | 2 | -1 | 1 | x | x
Cc1ccccc1NC(=O)Nc1cc(-c2ccccc2)nn1C | -5 | 5 | -1 | -2 | -8 | 4 | x | x
O=C(O)CNC(=O)C1(NC(=O)OCc2ccccc2)CCCC1 | -1 | -1 | 8.7* | 6 | -2 | -1 | 1 | 3
O=c1[nH]c(=S)n(-c2ccc(Br)cc2)c2ncccc12 | 0 | 1 | 11* | 6 | 7 | 0 | 20 | 11*
CCCCN1C(=O)C(O)=C(C(C)=O)C1c1ccc(OC)cc1OC (configuration not stated) | -1 | 0 | 10* | 8 | 3 | 5 | 0 | 1
COc1ccccc1NC(=S)N(C(C)C)C(C)c1ccccn1 (configuration not stated) | 0 | 8 | -5 | -6 | 7 | 2 | x | x
Nn1c(COc2cccc(Br)c2)nnc1SCC(=O)N1CCc2ccccc2C1 | 2 | 1 | 12* | 10 | 15 | 0 | 5 | 7
COc1ccc(-c2c(-c3ccccc3OC)sc3ccccc23)cc1F | x | x | -20 | -104 | x | x | x | x
COc1cc(-c2nc3ccccn3c2/N=C/c2cccc(OC)c2O)ccc1O | -3 | 3 | -21 | -84 | 4 | 0 | x | x
SMILES | GRIN3A LBD mod | MPTP block | ADAM17 inh | ADAM10 inh | SKN-1 inh | MT1-MMP act inh | ADAM10 counter | ADAM17 confirm
COc1ccc(Cl)c(Cn2c(NCC(C)O)nc3c2c(=O)n(C)c(=O)n3C)c1 (configuration not stated) | 0 | -1 | 1 | 10 | 13 | 7 | x | x
CS(=O)(=O)c1ccc(C(=O)Nc2cccc(-c3nc4ccccc4[nH]3)c2)cc1 | 13* | -1 | 9.2* | 6 | -7 | 3 | -13 | -2
CCOc1cccc(-c2c(C(=O)N/N=C/c3ccc(C)s3)nnn2-c2nonc2N)c1 | 21* | 1 | 9.7* | 13 | 12 | 1 | -20 | 3
CC(C)CNC(=S)NC1CC2CCCC(C1)N2Cc1cccs1 (configuration not stated) | -1 | -1 | 12* | 8 | -2 | 11 | 11 | 7
N=C1/C(=C\c2ccc(-c3ccc(C(=O)O)cc3)o2)C(=O)N=C2SC=C(c3ccccc3)N12 | -7 | 6 | -9 | -24 | 7 | -19 | x | x
O=C(OCCCOC(=O)c1cc[n+]([O-])cc1)c1cc[n+]([O-])cc1 | 5 | 0 | -2 | -13 | -4 | 0 | x | x
Cc1ccccc1C1c2[nH]c3ccccc3c2C[C@H]2C(=O)N(C3CCN(Cc4ccccc4)CC3)CC(=O)N12 (some centres not stated) | x | 0 | 8.7* | 18 | 7 | -12 | 26* | 14*
CC(C)Nc1nc(Cl)nc(NNC(=O)C(C)Oc2ccccc2)n1 (configuration not stated) | 2 | 0 | 9.0* | 5 | 8 | 12 | -2 | -2
O=C(NC(CSCc1ccccc1)C(=O)N/N=C/c1ccc(O)cc1O)c1ccc([N+](=O)[O-])cc1 (configuration not stated) | 16* | 0 | 14* | 11 | -5 | -2 | 19 | 17*
O=C(Nc1ccccc1)c1cc(S(=O)(=O)NCc2ccncc2)ccc1Cl | 0 | 8 | 1 | -6 | 9 | 3 | x | x
CCCN1C(=O)c2ccc(C(=O)Nc3cc(C)on3)cc2C1=O | 2 | 0 | 9.7* | 0 | -16 | -1 | -3 | -4
COc1ccc(NC(=O)Cn2nnc(-c3ccccc3F)n2)cc1 | 1 | -1 | -3 | -1 | -13 | -2 | x | x
